From ChEMBL document CHEMBL1156026, “Design and synthesis of pyridazinone-based 5-HT(2C) agonists” (Bioorg Med Chem Lett, 2009)
pEC50, pKi: −log10 of the molar value.

Experiments:
[1] = Efflux ratio of permeability across MDCK cell membrane; assay type: ADME, cell-based, Canis lupus familiaris; conditions: dog
[2] = Metabolic stability in human liver microsomes; assay type: ADME, Microsome; conditions: read-out: Stability
[3] = Lipophilicity, log D at pH 7.4; assay type: physicochemical; conditions: buffer
[4] = biological target: 5-hydroxytryptamine receptor 2A (Homo sapiens, UniProt P28223); experiment: Agonist activity at human recombinant 5HT2A receptor expressed in Swiss mouse 3T3 cells assessed as induction of calcium mobilization by FLIPR assay; assay type: functional, cell-based; conditions: for Emax: NIH3T3
[5] = biological target: T1, 5-hydroxytryptamine receptor 2C (Homo sapiens, UniProt P28335); experiment: (§1) Agonist activity at human recombinant 5HT2C receptor expressed in CHOK1 cells assessed as induction of calcium mobilization by FLIPR assay; assay type: functional, cell-based, CHO-K1
T1 sequence (P28335 whole entry): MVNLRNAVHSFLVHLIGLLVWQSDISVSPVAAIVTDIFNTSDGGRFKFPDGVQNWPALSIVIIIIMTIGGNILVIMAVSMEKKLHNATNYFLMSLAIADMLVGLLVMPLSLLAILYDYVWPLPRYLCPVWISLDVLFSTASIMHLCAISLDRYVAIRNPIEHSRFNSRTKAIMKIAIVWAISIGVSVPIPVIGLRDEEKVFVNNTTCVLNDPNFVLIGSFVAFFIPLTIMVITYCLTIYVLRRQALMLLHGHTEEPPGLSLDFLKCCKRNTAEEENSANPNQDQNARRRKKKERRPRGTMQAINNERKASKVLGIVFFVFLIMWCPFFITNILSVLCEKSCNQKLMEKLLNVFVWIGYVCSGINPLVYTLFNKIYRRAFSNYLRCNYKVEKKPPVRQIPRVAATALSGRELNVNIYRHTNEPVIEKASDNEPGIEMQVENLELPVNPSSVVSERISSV

[6] = biological target: T2, 5-hydroxytryptamine receptor 2C (Homo sapiens) (UniProt P28335); experiment: as §1; assay type: functional, cell-based; conditions: CHO-K1
T2 sequence (whole entry): T1 sequence (P28335 whole entry)

[7] = biological target: 5-hydroxytryptamine receptor 2B (Homo sapiens, UniProt P41595); experiment: Agonist activity at human recombinant 5HT2B receptor expressed in Swiss mouse 3T3 cells assessed as induction of calcium mobilization by FLIPR assay; assay type: functional, cell-based; conditions: for Emax: NIH3T3
[8] = system: Canis familiaris; experiment: Plasma concentration in continuous iv dosed dog; assay type: ADME, organism-based, Canis lupus familiaris; conditions: in vivo
[9] = biological target: T1, 5-hydroxytryptamine receptor 2C; experiment: Displacement of [3H]meselurgine from human recombinant 5HT2C receptor expressed in Swiss mouse 3T3 cells by SPA; assay type: cell-based
How it was run: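 Competition binding against [3H]-meselurgine at the human 5-HT2C receptor, read by scintillation proximity assay, using membrane preparations made from Swiss 3T3 cells expressing the recombinant receptor.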

[10] = system: Canis familiaris; experiment: Increase in urethral pressure in continuous iv dosed dog model of stress urinary incontinence; assay type: functional, Canis lupus familiaris, Urethra
[11] = biological target: GABA-A receptor; agonist GABA site (Homo sapiens) (UniProt P14867+P47870+P28472+P48169+P34903+P18505+P47869+P31644+Q16445); experiment: Binding affinity to human GABAA receptor; assay type: protein-complex assay
[12] = biological target: 5-hydroxytryptamine receptor 1B (Homo sapiens) (UniProt P28222); experiment: Binding affinity to human 5HT1B receptor
[13] = biological target: T3, B2 bradykinin receptor (Homo sapiens) (UniProt P30411); experiment: Binding affinity to human bradykinin B2 receptor
T3 sequence (whole entry): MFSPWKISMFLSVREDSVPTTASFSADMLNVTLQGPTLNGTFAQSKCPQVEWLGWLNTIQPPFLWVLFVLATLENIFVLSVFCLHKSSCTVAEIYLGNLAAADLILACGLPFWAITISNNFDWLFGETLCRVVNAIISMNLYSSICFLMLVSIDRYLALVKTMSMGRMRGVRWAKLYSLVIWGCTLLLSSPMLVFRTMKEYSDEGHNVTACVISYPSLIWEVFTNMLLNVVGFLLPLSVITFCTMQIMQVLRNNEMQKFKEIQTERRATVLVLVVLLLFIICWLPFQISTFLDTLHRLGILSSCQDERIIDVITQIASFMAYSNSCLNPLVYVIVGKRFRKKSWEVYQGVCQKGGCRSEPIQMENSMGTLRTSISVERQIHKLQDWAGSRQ

[14] = biological target: 5-hydroxytryptamine receptor 6 (Homo sapiens) (UniProt P50406); experiment: Binding affinity to human 5HT6 receptor
[15] = biological target: 5-hydroxytryptamine receptor 1D (Homo sapiens) (UniProt P28221); experiment: Binding affinity to human 5HT1D receptor
Chain of 5-hydroxytryptamine receptor 1D (Homo sapiens) (P28221 whole entry): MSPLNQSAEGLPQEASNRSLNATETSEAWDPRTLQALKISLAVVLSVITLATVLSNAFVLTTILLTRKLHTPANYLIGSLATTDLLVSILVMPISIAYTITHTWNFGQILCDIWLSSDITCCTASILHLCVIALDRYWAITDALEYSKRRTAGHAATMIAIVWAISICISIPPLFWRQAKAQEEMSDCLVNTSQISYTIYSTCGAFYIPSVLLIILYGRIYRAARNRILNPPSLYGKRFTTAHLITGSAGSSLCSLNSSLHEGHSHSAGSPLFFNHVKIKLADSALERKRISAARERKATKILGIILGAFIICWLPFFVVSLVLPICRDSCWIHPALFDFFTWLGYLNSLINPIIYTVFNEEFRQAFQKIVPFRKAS

Chain of 5-hydroxytryptamine receptor 2A (P28223 whole entry): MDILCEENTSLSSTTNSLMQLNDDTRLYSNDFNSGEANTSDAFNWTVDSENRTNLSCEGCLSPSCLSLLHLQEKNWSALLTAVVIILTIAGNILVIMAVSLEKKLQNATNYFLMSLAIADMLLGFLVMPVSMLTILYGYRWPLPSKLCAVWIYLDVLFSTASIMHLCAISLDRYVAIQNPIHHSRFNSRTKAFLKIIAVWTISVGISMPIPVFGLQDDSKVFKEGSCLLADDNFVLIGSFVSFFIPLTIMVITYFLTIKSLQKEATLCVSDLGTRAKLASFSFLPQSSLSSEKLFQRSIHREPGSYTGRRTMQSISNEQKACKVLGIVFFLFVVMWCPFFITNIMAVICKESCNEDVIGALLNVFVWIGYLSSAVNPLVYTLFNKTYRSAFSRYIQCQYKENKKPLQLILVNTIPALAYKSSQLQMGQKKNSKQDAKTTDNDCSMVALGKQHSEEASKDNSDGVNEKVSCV
Chain of 5-hydroxytryptamine receptor 2B (P41595 whole entry): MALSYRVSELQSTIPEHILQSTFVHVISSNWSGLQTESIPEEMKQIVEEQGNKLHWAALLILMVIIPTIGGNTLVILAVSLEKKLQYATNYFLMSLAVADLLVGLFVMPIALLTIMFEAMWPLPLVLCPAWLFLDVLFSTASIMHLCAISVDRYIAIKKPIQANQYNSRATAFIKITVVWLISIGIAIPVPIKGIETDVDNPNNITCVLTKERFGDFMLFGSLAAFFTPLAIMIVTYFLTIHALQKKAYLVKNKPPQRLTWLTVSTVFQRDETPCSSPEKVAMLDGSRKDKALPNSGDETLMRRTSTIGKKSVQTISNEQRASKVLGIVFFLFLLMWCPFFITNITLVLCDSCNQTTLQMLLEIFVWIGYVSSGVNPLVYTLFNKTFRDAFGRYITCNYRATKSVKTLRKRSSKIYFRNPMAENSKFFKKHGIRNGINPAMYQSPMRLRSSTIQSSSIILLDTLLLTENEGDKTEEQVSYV
Chain of 5-hydroxytryptamine receptor 1B (Homo sapiens) (P28222 whole entry): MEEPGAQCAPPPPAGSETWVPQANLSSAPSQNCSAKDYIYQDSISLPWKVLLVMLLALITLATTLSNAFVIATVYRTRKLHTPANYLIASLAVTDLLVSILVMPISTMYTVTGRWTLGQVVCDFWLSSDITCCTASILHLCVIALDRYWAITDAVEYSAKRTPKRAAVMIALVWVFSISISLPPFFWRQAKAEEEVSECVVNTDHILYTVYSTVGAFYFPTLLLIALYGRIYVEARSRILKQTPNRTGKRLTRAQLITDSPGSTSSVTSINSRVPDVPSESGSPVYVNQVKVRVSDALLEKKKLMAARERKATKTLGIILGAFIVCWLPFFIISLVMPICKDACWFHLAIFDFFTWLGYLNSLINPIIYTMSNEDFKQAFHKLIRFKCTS
Chain of 5-hydroxytryptamine receptor 6 (Homo sapiens) (P50406 whole entry): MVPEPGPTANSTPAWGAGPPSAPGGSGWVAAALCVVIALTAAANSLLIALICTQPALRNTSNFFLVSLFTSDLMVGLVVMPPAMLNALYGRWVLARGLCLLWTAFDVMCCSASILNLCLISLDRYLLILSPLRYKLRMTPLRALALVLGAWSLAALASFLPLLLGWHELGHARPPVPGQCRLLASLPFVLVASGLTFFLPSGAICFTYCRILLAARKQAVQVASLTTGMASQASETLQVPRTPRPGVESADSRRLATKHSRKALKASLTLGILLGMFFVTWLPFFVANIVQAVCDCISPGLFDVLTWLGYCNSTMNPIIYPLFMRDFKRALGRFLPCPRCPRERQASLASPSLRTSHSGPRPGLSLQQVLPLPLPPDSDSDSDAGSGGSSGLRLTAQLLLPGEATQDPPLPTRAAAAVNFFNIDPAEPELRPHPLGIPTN

Clc1ccccc1CCOc1cncc(N2CCNCC2)n1
efflux ratio [1]: 2
microsomal CLint [2]: 94 µL/min/mg
logD [3]: 2.2
pEC50 [4]: 6.51
Emax [4]: 56%
pEC50 [5]: 8.00
Emax [6]: 69%
pEC50 [7]: 6.73
Emax [7]: 42%

O=c1ccc(N2CCNCC2)nn1CCOc1cccc(Cl)c1
pEC50 [5]: < 5.00

O=c1ccc(N2CCNCC2)nn1CCOc1ccccc1
pEC50 [5]: < 5.00

Cc1cc(N2CCNCC2)nn(CCOc2ccccc2Cl)c1=O
pEC50 [5]: < 5.00

Cc1ccccc1OCCn1nc(N2CCNCC2)ccc1=O
pEC50 [5]: < 5.34
Emax [6]: 36%

C[C@H]1CN(c2ccc(=O)n(CCOc3ccccc3Cl)n2)CCN1
pEC50 [5]: < 5.00

Cc1cc(=O)n(CCOc2ccccc2Cl)nc1N1CCNCC1
pEC50 [5]: 6.29
Emax [6]: 31%

COc1ccccc1OCCn1nc(N2CCNCC2)ccc1=O
pEC50 [5]: < 5.00

C[C@@H]1CNCCN1c1ccc(=O)n(CCOc2ccccc2C(F)(F)F)n1
concentration [8]: 52 nM
pKi [9]: 7.05
pEC50 [4]: 7.39
Emax [4]: 61%
Activity [10]: >20%
pEC50 [5]: 7.96
Emax [6]: 51%
pEC50 [7]: < 5.58
Activity [11]: < 1000 nM
Activity [12]: < 1000 nM
Activity [13]: < 1000 nM
Activity [14]: < 1000 nM
Activity [15]: < 1000 nM

O=c1ccc(N2CCNCC2)nn1CCOc1ccccc1Br
pEC50 [5]: 7.00
Emax [6]: 34%

N#Cc1ccccc1OCCn1nc(N2CCNCC2)ccc1=O
pEC50 [5]: 6.94
Emax [6]: 69%

O=c1ccc(N2CCNCC2)nn1CCOc1ccc(Cl)cc1
pEC50 [5]: < 5.00

C[C@@H](COc1ccccc1Cl)n1nc(N2CCNCC2)ccc1=O
pKi [9]: 6.14
pEC50 [4]: 7.19
Emax [4]: 69%
pEC50 [5]: 7.60
Emax [6]: 77%
pEC50 [7]: 6.30
Emax [7]: 30%

O=CC1CNCCN1c1ccc(=O)n(CCOc2ccccc2Cl)n1 (stereo not given)
pEC50 [5]: < 5.00

O=c1ccc(N2CCNCC2)nn1CCOc1cccc(Cl)c1Cl
pEC50 [5]: < 5.67

C[C@H](COc1ccccc1Cl)n1nc(N2CCNCC2)ccc1=O
pEC50 [5]: < 5.72
Emax [6]: 55%

C[C@@H](Cn1nc(N2CCNCC2)ccc1=O)Oc1ccccc1Cl
pEC50 [5]: 6.44
Emax [6]: 87%

O=c1ccc(N2CCNCC2)nn1CCOc1ccccc1C(F)(F)F
pKi [9]: 6.37
pEC50 [4]: 5.96
Emax [4]: 49%
pEC50 [5]: 7.33
Emax [6]: 45%
pEC50 [7]: < 5.00

Clc1cccc(N2CCNCC2)c1
Emax [4]: 58%

C[C@H]1CNCCN1c1ccc(=O)n(CCOc2ccccc2Cl)n1
pEC50 [5]: < 5.00

CC[C@@H]1CNCCN1c1ccc(=O)n(CCOc2ccccc2Cl)n1
pEC50 [5]: 6.39
Emax [6]: 41%

O=c1ccc(N2CCNCC2)nn1CCOc1ccccc1Cl
efflux ratio [1]: 5
pKi [9]: 5.80
microsomal CLint [2]: < 7 µL/min/mg
logD [3]: 0.6
pEC50 [4]: 6.60
Emax [4]: 41%
pEC50 [5]: 6.79
Emax [6]: 58%
pEC50 [7]: < 5.00

C[C@@H]1CNCCN1c1ccc(=O)n(CCOc2ccccc2Cl)n1
efflux ratio [1]: 6
pKi [9]: 6.49
microsomal CLint [2]: 9.8 µL/min/mg
logD [3]: 0.9
pEC50 [4]: 6.94
Emax [4]: 42%
pEC50 [5]: 7.60
Emax [6]: 51%
pEC50 [7]: < 5.00

O=c1c2c(c(N3CCNCC3)nn1CCOc1ccccc1Cl)CCC2
pEC50 [5]: < 5.00

C[C@H](Cn1nc(N2CCNCC2)ccc1=O)Oc1ccccc1Cl
pEC50 [5]: 6.07
Emax [6]: 53%
